Test results as given in ChEMBL document CHEMBL1147654, “Synthesis and pharmacological evaluation of novel 9- and 10-substituted cytisine derivatives. Nicotinic ligands of enhanced subtype selectivity” (J Med Chem, 2006).

How the values were obtained:
[1] = target: T1, Neuronal acetylcholine receptor; alpha4/beta2 (Rattus norvegicus, UniProt P09483+P12390); experiment: Displacement of [3H]epibatidine from rat forebrain alpha4beta2 nACHR
In short: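 Competition binding was run on rat forebrain membrane homogenates.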

[2] = Selectivity for rat alpha-4-beta-2 nACHR over alpha3beta4 nACHR expressed in human HEK293 cells; format: cell-based
In short: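 Ki ratio (α3β4/α4β2), taken from competition binding Ki values measured on membrane homogenates of stably transfected cells expressing the respective nAChR subtypes.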

[3] = target: T2, Neuronal acetylcholine receptor; alpha4/beta2 (Rattus norvegicus) (UniProt P09483+P12390); experiment: Inhibition of nicotine-stimulated response at rat alpha-4-beta-2 nACHR at 100 uM; format: functional
[4] = target: T3, Neuronal acetylcholine receptor; alpha2/beta2 (Rattus norvegicus, UniProt P12389+P12390); experiment: Displacement of [3H]epibatidine from rat alpha2beta2 nACHR expressed in human HEK293 cells at 10 uM; format: cell-based
[5] = target: T4, Neuronal acetylcholine receptor; alpha2/beta4 (Rattus norvegicus, UniProt P12389+P12392); experiment: Displacement of [3H]epibatidine from rat alpha-2-beta-4 nACHR expressed in human HEK293 cells at 10 uM; format: cell-based
[6] = target: Neuronal acetylcholine receptor; alpha3/beta2 (Rattus norvegicus, UniProt P04757+P12390); experiment: Displacement of [3H]epibatidine from rat alpha-3-beta-2 nACHR expressed in human HEK293 cells at 10 uM; format: cell-based
[7] = target: T5, Neuronal acetylcholine receptor; alpha3/beta4 (Rattus norvegicus, UniProt P04757+P12392); experiment: Displacement of [3H]epibatidine from rat alpha-3-beta-4 nACHR expressed in human HEK293 cells at 10 uM; format: cell-based
[8] = target: T1, Neuronal acetylcholine receptor; alpha4/beta2; experiment: Displacement of [3H]epibatidine from rat alpha-4-beta-2 nACHR expressed in human HEK293 cells at 10 uM; format: cell-based
[9] = target: T6, Neuronal acetylcholine receptor; alpha4/beta4 (Rattus norvegicus, UniProt P09483+P12392); experiment: Displacement of [3H]epibatidine from rat alpha-4-beta-4 nACHR expressed in human HEK293 cells at 10 uM; format: cell-based
[10] = Displacement of [3H]epibatidine from rat […] nACHR expressed in human HEK293 cells at 10 uM; format: cell-based
[11] = target: T2, Neuronal acetylcholine receptor; alpha4/beta2 (Rattus norvegicus); experiment: Efficacy at rat alpha4beta2 nACHR by rubidium efflux assay; format: functional
[12] = target: Neuronal acetylcholine receptor; alpha3/beta4 (Rattus norvegicus) (UniProt P04757+P12392); experiment: Efficacy at rat alpha3beta4 nACHR expressed in human HEK293 cells by rubidium efflux assay relative to nicotine; format: functional, cell-based
In short: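 Agonist-stimulated 86Rb+ efflux in KXα3β4R2 cells stably expressing rat α3β4 nAChRs. Mean ± standard error of three independent experiments, each in quadruplicate.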

[13] = target: T5, Neuronal acetylcholine receptor; alpha3/beta4; experiment: Displacement of [3H]epibatidine from rat alpha3beta4 nACHR expressed in human HEK293 cells; format: cell-based
In short: (§1)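 Competition binding in membrane homogenates of stably transfected cells expressing each nAChR subtype, with Ki values derived from displacement.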

[14] = target: T6, Neuronal acetylcholine receptor; alpha4/beta4; experiment: Displacement of [3H]epibatidine from rat alpha-4-beta-4 nACHR expressed in human HEK293 cells; format: cell-based; in short: as §1
[15] = target: T3, Neuronal acetylcholine receptor; alpha2/beta2; experiment: Displacement of [3H]epibatidine from rat alpha-2-beta-2 nACHR expressed in human HEK293 cells; format: cell-based; in short: as §1
[16] = target: T4, Neuronal acetylcholine receptor; alpha2/beta4; experiment: Displacement of [3H]epibatidine from rat alpha-2-beta-4 nACHR expressed in human HEK293 cells; format: cell-based; in short: as §1

T5 sequence (P04757 whole entry): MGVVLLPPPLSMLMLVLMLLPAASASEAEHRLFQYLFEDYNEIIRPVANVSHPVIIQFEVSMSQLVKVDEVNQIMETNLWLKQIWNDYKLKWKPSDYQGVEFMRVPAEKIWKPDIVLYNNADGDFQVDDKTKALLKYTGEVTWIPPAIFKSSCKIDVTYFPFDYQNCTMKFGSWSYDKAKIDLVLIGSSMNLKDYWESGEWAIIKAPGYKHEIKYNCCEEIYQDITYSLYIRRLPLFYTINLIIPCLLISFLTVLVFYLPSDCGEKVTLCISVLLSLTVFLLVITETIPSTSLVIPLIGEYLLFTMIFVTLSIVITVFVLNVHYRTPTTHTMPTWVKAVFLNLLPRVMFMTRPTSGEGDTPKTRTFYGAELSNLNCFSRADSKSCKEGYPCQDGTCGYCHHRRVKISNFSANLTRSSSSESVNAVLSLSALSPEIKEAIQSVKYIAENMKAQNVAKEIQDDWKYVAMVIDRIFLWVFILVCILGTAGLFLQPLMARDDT
T5 sequence (P12392 whole entry): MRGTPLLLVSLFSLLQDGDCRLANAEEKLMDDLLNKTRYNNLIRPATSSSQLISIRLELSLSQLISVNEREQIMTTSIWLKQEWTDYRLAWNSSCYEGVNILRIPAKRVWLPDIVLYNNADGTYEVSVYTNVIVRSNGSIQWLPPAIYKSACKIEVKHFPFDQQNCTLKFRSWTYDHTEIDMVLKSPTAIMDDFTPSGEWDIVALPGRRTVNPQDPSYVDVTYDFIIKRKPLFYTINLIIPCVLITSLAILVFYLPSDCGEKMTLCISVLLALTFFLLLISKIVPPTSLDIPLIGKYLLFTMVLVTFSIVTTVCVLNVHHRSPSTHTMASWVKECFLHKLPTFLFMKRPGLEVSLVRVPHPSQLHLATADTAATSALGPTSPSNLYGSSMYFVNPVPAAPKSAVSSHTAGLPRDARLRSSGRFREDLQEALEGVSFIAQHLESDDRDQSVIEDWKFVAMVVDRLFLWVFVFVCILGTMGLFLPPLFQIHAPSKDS
Chain of Neuronal acetylcholine receptor; alpha3/beta2 (P04757 whole entry): as the sequence (P04757 whole entry) above
Chain of Neuronal acetylcholine receptor; alpha3/beta2 (P12390 whole entry): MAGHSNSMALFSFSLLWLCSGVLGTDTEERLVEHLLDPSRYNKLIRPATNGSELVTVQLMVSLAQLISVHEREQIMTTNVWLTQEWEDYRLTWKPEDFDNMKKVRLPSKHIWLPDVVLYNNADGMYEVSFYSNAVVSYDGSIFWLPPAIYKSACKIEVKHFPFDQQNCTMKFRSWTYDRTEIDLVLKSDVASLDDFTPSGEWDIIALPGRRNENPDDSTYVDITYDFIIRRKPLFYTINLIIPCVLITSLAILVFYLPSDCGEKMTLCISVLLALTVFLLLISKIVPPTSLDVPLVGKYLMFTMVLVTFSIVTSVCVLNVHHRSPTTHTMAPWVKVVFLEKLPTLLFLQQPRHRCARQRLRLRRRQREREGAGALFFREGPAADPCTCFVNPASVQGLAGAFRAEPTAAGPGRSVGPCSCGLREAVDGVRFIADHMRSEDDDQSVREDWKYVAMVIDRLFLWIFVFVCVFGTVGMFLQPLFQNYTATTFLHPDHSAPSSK
T1 sequence (P09483 whole entry): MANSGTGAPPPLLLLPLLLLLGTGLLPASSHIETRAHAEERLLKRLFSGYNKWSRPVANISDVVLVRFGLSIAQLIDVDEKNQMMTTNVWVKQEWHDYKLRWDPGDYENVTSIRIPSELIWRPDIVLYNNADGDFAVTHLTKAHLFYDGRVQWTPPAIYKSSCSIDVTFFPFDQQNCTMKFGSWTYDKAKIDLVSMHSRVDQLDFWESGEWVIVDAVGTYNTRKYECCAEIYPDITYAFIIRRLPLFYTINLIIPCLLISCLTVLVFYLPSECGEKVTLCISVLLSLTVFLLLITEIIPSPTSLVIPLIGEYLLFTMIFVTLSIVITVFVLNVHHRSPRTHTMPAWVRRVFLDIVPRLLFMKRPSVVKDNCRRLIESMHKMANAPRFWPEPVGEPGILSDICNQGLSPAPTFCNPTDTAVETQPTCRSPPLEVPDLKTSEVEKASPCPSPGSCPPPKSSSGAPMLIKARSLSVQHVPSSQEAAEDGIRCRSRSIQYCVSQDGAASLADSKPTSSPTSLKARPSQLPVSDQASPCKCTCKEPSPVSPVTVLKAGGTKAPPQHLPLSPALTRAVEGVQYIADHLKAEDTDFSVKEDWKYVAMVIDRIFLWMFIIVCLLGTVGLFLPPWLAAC
T1 sequence (P12390 whole entry): as the sequence (P12390 whole entry) above
T6 sequence (P09483 whole entry): as the sequence (P09483 whole entry) above
T6 sequence (P12392 whole entry): as the sequence (P12392 whole entry) above
T4 sequence (P12389 whole entry): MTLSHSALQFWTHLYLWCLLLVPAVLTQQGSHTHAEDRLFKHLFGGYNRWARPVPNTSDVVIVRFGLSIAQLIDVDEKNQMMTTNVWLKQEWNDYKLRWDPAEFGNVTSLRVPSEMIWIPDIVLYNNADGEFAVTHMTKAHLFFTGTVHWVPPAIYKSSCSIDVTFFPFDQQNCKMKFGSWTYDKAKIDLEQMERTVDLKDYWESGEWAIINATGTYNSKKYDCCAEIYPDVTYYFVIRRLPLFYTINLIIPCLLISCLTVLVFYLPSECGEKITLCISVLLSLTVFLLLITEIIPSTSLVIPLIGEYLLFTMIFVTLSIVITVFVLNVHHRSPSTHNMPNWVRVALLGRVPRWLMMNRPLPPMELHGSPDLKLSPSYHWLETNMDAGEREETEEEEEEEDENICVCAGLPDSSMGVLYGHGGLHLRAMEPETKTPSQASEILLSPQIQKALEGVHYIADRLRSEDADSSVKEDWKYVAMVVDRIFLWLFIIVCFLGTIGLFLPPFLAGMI
T4 sequence (P12392 whole entry): as the sequence (P12392 whole entry) above
T3 sequence (P12389 whole entry): as the sequence (P12389 whole entry) above
T3 sequence (P12390 whole entry): as the sequence (P12390 whole entry) above

| SMILES | Ratio [2] | Ki [5] [µM] | Ki [6] [µM] | Ki [7] [µM] | Ki [8] [µM] | Ki [9] [µM] | Ki [10] [µM] | further results |
| --- | --- | --- | --- | --- | --- | --- | --- | --- |
| O=c1cc(CO)cc2n1CC1CNCC2C1 (racemic) | 909 | – | – | – | – | – | – | Ki [1]: 0.038 µM; inhibition [3]: > 50% |
| CCC(=O)[C@H]1C2CNCC(C2)c2cccc(=O)n21 (single isomer, unassigned) | 18 | – | – | – | – | – | – | – |
| O=c1ccccn1CC1CCCNC1 (centres undefined) | – | 159 | 18.7 | 535 | 1.78 | 5.55 | 253 | Ki [4]: 4.63 µM |
| Cc1cc2n(c(=O)c1)CC1CNCC2C1 (racemic) | 3530 | – | – | – | – | – | – | Ki [1]: 0.02 µM; inhibition [3]: > 50% |
| C=Cc1ccc2n(c1=O)CC1CNCC2C1 (single isomer, unassigned) | – | – | – | – | – | – | – | Emax [11]: 22% |
| O=c1c(-c2ccc(F)cc2)ccc2n1CC1CNCC2C1 (single isomer, unassigned) | 157 | – | – | – | – | – | – | – |
| O=c1ccccn1CC1CCCN(Cc2ccccc2)C1 (centres undefined) | – | 91 | 4.3 | 83 | 0.54 | 1.4 | 54 | Ki [4]: 100 µM |
| CN1CCC[C@H]1c1cccnc1 | – | – | – | – | – | – | – | Emax [12]: 100%; Emax [11]: 100% |
| O=c1ccccn1CC1CCN(Cc2ccccc2)CC1 | – | 440 | 7.3 | 620 | 1.3 | 4.5 | 470 | Ki [4]: 26 µM |
| Cc1ccc(-c2ccc3n(c2=O)CC2CNCC3C2)s1 (single isomer, unassigned) | 59 | – | – | – | – | – | – | – |
| COC(=O)[C@H]1C2CNCC(C2)c2cccc(=O)n21 (single isomer, unassigned) | 13 | – | – | – | – | – | – | – |
| O=c1cccc2n1C[C@@H]1CNC[C@H]2C1 [CYTISINICLINE] | 144 | – | – | – | – | – | – | Ki [13]: 0.217 µM; Ki [14]: 0.0021 µM; Ki [1]: 0.00192 µM; Ki [15]: 0.00107 µM; Ki [16]: 0.00541 µM |
| O=c1ccccn1CC1CCNCC1 | – | 80 | 12 | 750 | 1.6 | 5.4 | 87 | – |
| CN1CCCC(Cn2ccccc2=O)C1 (centres undefined) | – | 180 | 6 | 160 | 0.98 | 2.6 | 76 | Ki [4]: 19 µM |
| CCCCc1ccc(-c2ccc3n(c2=O)CC2CNCC3C2)cc1 (single isomer, unassigned) | 17 | – | – | – | – | – | – | – |
